STAT3 act: IL-6 driven STAT3 reporter potentiators, primary screen, U3A cells, luciferase, luminescence, MLSCN library | hit rate 0.91% among 190,000 | activation (% of control), % at 5.6 µM | AID 871, 2007 | IL-6 STAT3-luciferase reporter; 100% = signal with IL-6 EC80 alone;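 active = activation above the screen-wide mean of compound activation plus 3 SD, cut at about 130% in these data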;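 note: 0% = background luminescence of wells with medium and substrate only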
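Assay system – human STAT1-deficient U3A cells with stable STAT3-luciferase reporter · Also added – IL-6 (33 ng/mL) · Schedule – compound 1 h, then IL-6 6 h at 37 °C · Technique – reporter luminescence signal · Evaluation – % activation versus median of IL-6-stimulated wells · Benchmarks – IL-6-only wells as 100% reference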
AHR act: AHR activators, primary screen, cell-based, luminescence, luciferase reporter, human; hit rate 2.5% among 320,000; AHR-responsive luciferase reporter cells; Aryl hydrocarbon receptor (Homo sapiens), P35869; activation, % at 5 µM; in the data active = activation above about 47%;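 note: 0% = vehicle wells and 100% = reference agonist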
Target sequence (P35869 whole entry, looked up): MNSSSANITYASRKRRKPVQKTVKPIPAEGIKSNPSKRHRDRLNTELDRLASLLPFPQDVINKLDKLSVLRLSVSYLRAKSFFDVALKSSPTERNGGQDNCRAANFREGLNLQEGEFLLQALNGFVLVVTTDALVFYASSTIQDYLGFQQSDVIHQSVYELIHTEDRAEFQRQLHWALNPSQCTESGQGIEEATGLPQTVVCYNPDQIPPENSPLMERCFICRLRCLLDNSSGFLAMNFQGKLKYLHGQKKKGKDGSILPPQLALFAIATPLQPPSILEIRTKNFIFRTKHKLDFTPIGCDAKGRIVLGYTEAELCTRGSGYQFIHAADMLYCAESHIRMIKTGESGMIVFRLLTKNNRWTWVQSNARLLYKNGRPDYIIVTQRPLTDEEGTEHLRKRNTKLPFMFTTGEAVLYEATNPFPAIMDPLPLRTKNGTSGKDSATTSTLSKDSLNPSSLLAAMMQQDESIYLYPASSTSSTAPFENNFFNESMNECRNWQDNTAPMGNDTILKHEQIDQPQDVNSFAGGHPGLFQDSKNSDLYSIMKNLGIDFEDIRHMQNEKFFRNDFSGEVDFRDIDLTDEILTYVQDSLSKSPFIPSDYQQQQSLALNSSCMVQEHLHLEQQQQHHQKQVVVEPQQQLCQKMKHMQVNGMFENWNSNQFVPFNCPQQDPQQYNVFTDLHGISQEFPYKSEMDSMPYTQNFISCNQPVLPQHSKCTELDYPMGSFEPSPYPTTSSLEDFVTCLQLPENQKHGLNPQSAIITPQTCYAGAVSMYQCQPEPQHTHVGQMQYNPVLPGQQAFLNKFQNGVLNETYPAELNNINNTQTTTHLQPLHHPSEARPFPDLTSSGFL
FXN GAA850 act: FXN promoter activators, primary screen, cell-based, luciferase luminescence, HEK293 lucGAA850; hit rate 0.56% among 360,000; HEK293 lucGAA850 FXN promoter luciferase reporter, 24 h; percent of 10 µM SAHA response; activation, % at 6 µM; AID 540364, 2011;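 active = activation above the average of all compounds screened plus 3 SD, cutoff fixed separately per campaign, cut at about 7.5% in these data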;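 note: 0% = DMSO wells and 100% = 10 µM SAHA wells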
ABCB6 inh 2: ABCB6 transporter inhibitors, primary screen, K562-ABCB6 cells, flow cytometry, MLPCN library; ATP-binding cassette sub-family B member 6 (Homo sapiens), Q9NP58; AID 602162, 2011; K562-ABCB6 porphyrin accumulation, 1 h; active compounds read low; hit rate 0.19% among 360,000; fluorescence ratio to DMSO, % at 10 µM;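 active = fluorescence ratio to DMSO below 75%, the collection mean minus 3 SD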;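 note: signal is porphyrin accumulated inside mitochondria; 100% equals median channel fluorescence of DMSO control wells; lower ratio means ABCB6 inhibition with less porphyrin fluorescence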
* = called active by the depositor; . = not tested or not shown. Sampled rows, rich in hits. Any-hit rate of the full collection: about 3.3%.

SMILES	STAT3 act	AHR act	FXN GAA850 act	ABCB6 inh 2
Cc1nc(SCc2nc3ccccc3[nH]2)c2oc3ccccc3c2n1	106.1	10.7	3.4	89.0
CCCNC(=O)c1ccc2c(=O)c(O)c(-c3ccc(F)cc3)[nH]c2c1	.	69.7*	-3.0	100.0
CCOC(=O)[C@H]1[C@H]2COc3ccccc3[C@@H]2N2C(=O)c3cc(C)ccc3NC(=O)[C@@]12C	.	-0.8	-6.1	101.0
CSc1nsc(N/N=C/c2ccccc2)c1C#N	90.0	60.0*	1.5	98.0
Cc1nc2ccccn2c1C(=O)NN=C1C2CC3CC(C2)CC1C3	106.3	48.0*	1.2	103.0
CC(NC(=O)C1c2ccccc2Oc2ccccc21)C1CCCO1 (stereo not given)	98.8	-0.1	-0.8	101.0
CCSc1nnc(CNc2ccc(C)cc2)n1C	91.1	75.4*	2.7	101.0
Cc1ccc(-c2nnc(-c3ccccc3)c(N3CCOCC3)n2)cc1	89.1	2.5	-1.4	105.0
COc1cc(/C(C)=N/NC(=O)Cc2c(C)[nH][nH]c2=O)ccc1O	99.4	0.9	2.2	95.0
Nc1n[nH]c(N)c1N=Nc1ccc2c(c1)OCO2	99.1	48.1*	1.3	89.0
c1ccc(-c2ccccn2)nc1	108.3	-1.5	1.6	108.0
Cc1cccc(N/C=C/C(=O)c2cccs2)c1C	77.3	58.9*	-0.9	95.0
Cc1ccc(-c2cc(C(F)F)n3ncc(C(=O)N4CCCCC4c4cccnc4)c3n2)cc1 (stereo not given)	90.3	4.4	-1.2	102.0
COc1ccc(OC)c(Nc2nc(NCCCN(C)C)nc(N)c2[N+](=O)[O-])c1	.	38.3	1.1	95.0
CCN1C(=O)[C@H]2[C@@H](c3ccc(C)cc3)N3C(=O)N(c4ccc(C(F)(F)F)cc4)C(=O)[C@@]3(Cc3ccccc3)[C@H]2C1=O	.	-1.3	0.2	96.0
O=C(c1ccccc1-c1nc(-c2ccc(Cl)cc2)no1)N1CCCC1	115.4	53.3*	1.4	90.0
Cc1cc(-c2ccc(Br)cc2)n[nH]1	82.9	15.8	5.6	88.0
O=C1CSC(=Nc2ccccc2Cl)N1	103.2	1.4	-0.5	101.0
O=C(Nc1nccs1)c1ccc2c(=O)n3c(nc2c1)CCCCC3	106.7	76.2*	3.0	96.0
Cc1ccc(/C=N/Nc2nnc(Cl)c3ccccc23)cc1	107.0	61.0*	6.2	76.0
O=[N+]([O-])c1cccc(-c2csc(Nc3ccccc3)n2)c1	147.3*	48.2*	6.4	91.0
Cc1ccc(C(=O)N/N=c2\sc3ccccc3n2C)cc1	82.5	94.9*	5.1	94.0
O=C1N(CN2C(=O)C3(OCCO3)c3ccccc32)c2ccccc2C12OCCO2	98.6	5.0	-0.1	98.0
O=C1OC(Cc2ccccn2)C(=O)C1=C1SCCS1 (stereo not given)	89.9	60.0*	1.6	100.0
CSc1nc(-c2ccccc2)nc(C(C)C)n1	.	-0.6	-0.3	100.0
SMILES	STAT3 act	AHR act	FXN GAA850 act	ABCB6 inh 2
Cc1cc(C)n(-c2ccc(C)c(Cl)c2)n1	111.4	-2.6	0.7	103.0
CCn1cc(-c2ccccc2)c(C(=O)O)c1-c1ccc(OC)cc1	.	58.0*	0.3	103.0
CCCOc1ccc(CSCCNC(=S)Nc2ccccc2)cc1	96.9	90.1*	-1.6	101.0
Cc1ccc(NC(=O)/C=C/c2cccs2)c([N+](=O)[O-])c1	98.1	3.1	-1.3	97.0
CC(C)(C)c1ccc(-c2nc(N)nc(N)n2)cc1	.	13.1	4.6	97.0
Cc1nc(-c2ccccc2)sc1-c1nc(-c2ccncc2)ncc1S(=O)(=O)c1ccccc1	109.0	53.9*	-0.1	105.0
CN1C(=O)/C(=C/c2cn(CC(=O)NCc3ccco3)c3ccccc23)NC1=S	105.0	58.4*	.	.
Cc1csc(N/N=C/c2ccccc2F)n1	.	40.7	3.5	93.0
CC(C)(C)C(=O)COC(=O)C1CC(=O)N(c2ccccc2)C1 (stereo not given)	98.6	-0.1	0.2	102.0
N#Cc1nc(-c2cccs2)oc1N1CCOCC1	99.5	28.3	0.5	100.0
O=C(CC1NCCN(Cc2ccccc2)C1=O)Nc1ccc(Cl)cc1 (stereo not given)	.	0.0	-1.1	100.0
O=[N+]([O-])c1cccc(-c2nc(-c3ccncc3)no2)c1	93.6	29.2	1.3	100.0
Cc1[nH]n(C(N)=S)c(=O)c1N=Nc1cc(-c2ccc(Br)cc2)[nH]n1	96.2	54.9*	0.7	94.0
COc1ccc(N2CCN(C(=O)CN3C(=O)C4CC=CCC4C3=O)CC2)cc1 (stereo not given)	95.3	0.9	0.6	88.0
CCn1ncc(Br)c1C(=O)Nc1ccc(C(=O)OC(C)C)cc1	83.2	-5.0	1.7	94.0
O=[N+]([O-])c1cccc2nc3ccccc3c(NCCCn3ccnc3[N+](=O)[O-])c12	.	.	-0.2	112.0
C/C=C/c1ccc(OCC(=O)Nc2cc(Cl)ccc2-n2cncn2)c(OC)c1	.	3.0	1.8	98.0
CSc1nc2sc3c(c2c(=O)n1C)CCC(C)C3 (stereo not given)	110.7	56.0*	2.1	97.0
CN1CCN(NC(=O)CN2C(=O)/C(=C/c3c(Cl)cccc3Cl)SC2=S)CC1	135.2*	9.2	-0.2	100.0
C=CCn1cccc(C(=O)Nc2ccc(C)cc2)c1=O	.	55.2*	2.2	101.0
O=C(NS(=O)(=O)N1CCOCC1)C1=C(N2CCCC2)COC1=O	.	-1.6	-0.1	95.0
NS(=O)(=O)c1ccc(NC(=S)N2CCC(Cc3ccccc3)CC2)cc1	.	-0.5	0.4	96.0
CC1(C)Oc2ccc(C(=O)NC3CC3)cc2N(CC(=O)N2CCOCC2)C1=O	96.5	74.3*	-1.1	89.0
O=S(=O)(Nc1cccc(-n2cnnn2)c1)c1ccc(F)cc1	.	.	-3.4	101.0
COc1ccc(-c2cn(-c3ccccc3)nc2CO)cc1	.	8.0	3.0	100.0
SMILES	STAT3 act	AHR act	FXN GAA850 act	ABCB6 inh 2
NC(=S)NN=CCn1cc([N+](=O)[O-])c(=O)[nH]c1=O	.	.	-1.7	99.0
O=C(Cc1ccc(S(=O)(=O)N2CCOCC2)s1)Nc1cc(Cl)ccc1Cl	.	91.7*	-0.9	98.0
CC(=O)c1c(C)[nH]c(C(=O)Nc2ccc3c(c2)OCCO3)c1C	92.0	53.7*	1.3	92.0
COc1cccc(OC)c1C(=O)Nc1ccc(N2CCN(S(C)(=O)=O)CC2)cc1	101.0	-1.9	-1.6	99.0
CCCCC(=O)Nc1nc2c(s1)COc1ccccc1-2	.	48.6*	0.6	95.0
Cn1c(SCC(=O)N2CCCCCC2)nc2c([nH]c3ccccc32)c1=O	102.9	29.7	2.3	98.0

Assay outcomes from PubChem BioAssay.
